In the library only some 1.6% were active in any assay of this set; here they are far more common.
T cell modulator = T cell immune modulation candidate | response (vesicle binding), % at 7 µM | AID 2052 | 0.068% of 330,000 active | 2C CD8+ T cell-vesicle binding, flow cytometry; hits give low values;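 active = response, share of CD8 T cells binding vesicles, and their 90th percentile fluorescence all below set limits, cut at about 80% in these data, passing the limit was not always enough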;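 also: values below 100% mean blocked vesicle binding to the CD8+ T cells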
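Material: murine 2C transgenic CD8+ T lymphocytes / Also added: QL9-peptide-loaded Drosophila micro-vesicles bearing Ld, ICAM-1 and B7-1 / Schedule: binding step 1.5 h, 37 °C, antibody labelling 20 min, ice / Signal: flow cytometry, PE anti-B7-1 (FL2) versus Alexa647 anti-CD8 (FL8), PFA-fixed / Evaluation: percent CD8+ FL2 mean versus row control / Benchmarks: naked versus QL9-loaded vesicles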
PKA-R2B activ = PKA-R2B complex activation; P22694+P31323; PKA-R2B holoenzyme dissociation, Cy5-IP20 fluorescence polarization; R2B truncated from residue 108, S112A mutant; 0% DMSO only, 100% 113 µM cGMP; activation, % at 11.4 µM; 0.079% of 340,000 active; AID 504700;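 active = activation above a cutoff set at the mean over all compounds plus 3 SD, cut at about 18% in these data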;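 also: higher means more holoenzyme dissociation and a rise in polarization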
HKDC1 inhibitor = HKDC1 (human) hexokinase inhibition; inhibition, % at 20 µM; AID 493160; 0.16% of 340,000 active; recombinant HKDC1, G6PDH/diaphorase resazurin coupled fluorescence; Q2TB90;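 active = inhibition above about 35% when tested at 20 µM, limit read from the data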;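 also: plate controls were DMSO wells with enzyme for no effect and DMSO wells lacking enzyme for full effect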
Target sequence (Q2TB90 whole entry, looked up): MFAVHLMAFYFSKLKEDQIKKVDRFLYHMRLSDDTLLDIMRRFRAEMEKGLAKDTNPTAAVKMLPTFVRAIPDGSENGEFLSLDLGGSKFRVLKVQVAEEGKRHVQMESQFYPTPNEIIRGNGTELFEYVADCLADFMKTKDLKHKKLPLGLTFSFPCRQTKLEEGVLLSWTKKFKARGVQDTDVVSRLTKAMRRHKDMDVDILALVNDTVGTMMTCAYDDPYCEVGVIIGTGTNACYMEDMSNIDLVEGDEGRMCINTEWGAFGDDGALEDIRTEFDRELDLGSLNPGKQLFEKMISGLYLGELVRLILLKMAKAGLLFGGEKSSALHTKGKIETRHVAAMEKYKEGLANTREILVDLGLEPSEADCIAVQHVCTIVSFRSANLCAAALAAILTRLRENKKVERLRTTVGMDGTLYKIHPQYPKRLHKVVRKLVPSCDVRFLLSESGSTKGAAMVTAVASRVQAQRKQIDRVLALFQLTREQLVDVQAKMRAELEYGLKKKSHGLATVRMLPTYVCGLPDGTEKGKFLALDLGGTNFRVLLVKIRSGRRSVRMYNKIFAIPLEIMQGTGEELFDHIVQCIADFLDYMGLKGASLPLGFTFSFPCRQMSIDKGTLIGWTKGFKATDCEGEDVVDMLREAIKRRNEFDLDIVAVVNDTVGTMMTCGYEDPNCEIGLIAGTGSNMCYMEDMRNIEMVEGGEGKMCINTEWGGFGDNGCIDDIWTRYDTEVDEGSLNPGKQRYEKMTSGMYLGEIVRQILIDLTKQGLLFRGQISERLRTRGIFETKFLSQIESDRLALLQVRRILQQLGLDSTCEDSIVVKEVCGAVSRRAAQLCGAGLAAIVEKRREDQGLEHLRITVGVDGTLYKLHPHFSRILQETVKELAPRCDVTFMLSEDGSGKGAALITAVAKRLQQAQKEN
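Test system: HK5 enzyme. Quantity: 5 µg/mL HK5 final. Reagent: glucose and ATP substrates. Schedule: 90 min reaction incubation at room temperature, dark. Technique: resazurin-to-resorufin fluorescence via G6PDH and diaphorase coupling, 525/613 nm. Control set: DMSO wells with and without enzyme mix.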
PKA-R1A activ = PKA-R1A complex activation. 0.083% of 340,000 active. PKA-R1A dissociation, Cy5-IP20 fluorescence polarization; scaled: DMSO 0%, 113 µM cGMP 100%. P00514+P68181. activation, % at 11.4 µM;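 active = percent activation above the mean of all tested compounds plus 3 SD, cut at about 19% in these data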;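 also: higher means more PKAc released from R1A so a rise in polarization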
PfGluPho inh = PfG6PD (Plasmodium falciparum) enzyme inhibition; AID 504690; 0.78% of 350,000 active; PfGluPho enzyme, NADPH resazurin-diaphorase fluorescence; inhibition, % at 20 µM;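 active = inhibition reaching at least a set limit at 20 µM in the primary screen, cut at about 59% in these data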;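 also: 0% = DMSO wells with substrate and 100% = DMSO wells lacking glucose-6-phosphate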
ATG4B inhibitor = blocks human ATG4B protease cleavage of LC3 substrate | Q9Y4P1 | ATG4B cleavage of LC3-PLA2, NBD-HPC fluorescence, 1 h | inhibition, % at 8.33 µM | 0.51% of 340,000 active | AID 504462; in the data active = inhibition above about 40%
ATG4B conf = confirmation of human ATG4B inhibitors | AID 504757 | ATG4B protease fluorescent substrate cleavage assay | shares compounds with ATG4B inhibitor | 92% of 320 active | inhibition, % at 8.33 µM; in the data active = inhibition above about 39%
PLA2 ctr = counter-screen for ATG4B inhibitors: human phospholipase A2; purified PLA2, NBD-C6-HPC fluorescence, 45 min; inhibition, % at 8.33 µM; 66% of 1,600 active; shares compounds with ATG4B inhibitor; in the data active = inhibition above about 50%
Starred values were filed as active, the others as inactive; i = inactive; nt = not tested or not shown.

SMILES	T cell modulator	PKA-R2B activ	HKDC1 inhibitor	PKA-R1A activ	PfGluPho inh	ATG4B inhibitor	PLA2 ctr	others
O=Cc1ccccc1OCCCOc1cccc2cccnc12	137.3	10.3	7.5	3.5	30.1	65.1*	75.0*
COc1ccc(CN2C(=O)C(CC(=O)NC3CCCCC3)CC(C(=O)N(C(C)C)C(C)C)=C2C)cc1 (stereo not drawn)	nt	-2.6	nt	0.5	-13.1	nt	nt
CCN(CC)C(=O)C1CCN(S(=O)(=O)c2ccc(-n3cnnn3)cc2)CC1	293.9	-1.1	-8.5	-7.6	-6.9	-0.8	nt
CCn1nc([N+](=O)[O-])c(C(C#N)c2nc3ccccc3n2C)c(Cl)c1=O (stereo not drawn)	300.6	2.6	-3.6	-7.2	7.0	71.7*	74.7*
O=C(NC1CCCC1)c1ccccc1OCc1ccccc1	86.8	-3.5	6.8	-3.1	32.4	65.6*	73.1*
O=C(c1cc(-c2ccccc2)on1)N1CCc2ccccc2C1	425.5	-11.5	-4.6	-5.4	16.1	40.6*	51.6*
CC(=O)Nc1ccc(C(=O)OCC(=O)Nc2c(C)n(C)n(-c3ccccc3)c2=O)cc1	232.3	-11.3	-4.0	-6.2	-7.0	7.1	nt
Cc1cccc(C)c1N1CCN(C(=O)Nc2ccc3c(c2)OCCO3)CC1	321.8	-2.3	-3.0	-1.9	16.7	44.1*	62.5*
COc1ccc(C(=O)Nc2cccc(/C=C(\CCC(=O)O)c3nc4ccccc4s3)c2)cc1	272.6	-1.2	5.3	-7.6	-17.5	58.9*	74.1*
CC1=NN2C(=N)/C(=C\c3cc(C)n(-c4ccccc4)c3C)C(=O)N=C2S1	340.3	-4.5	-2.2	-10.8	-26.0	3.9	nt
CC(C)(C)SC(=O)C[C@@H]1NS(=O)(=O)OC2CCCCC21 (stereo partly drawn)	540.8	-1.5	-9.2	-7.6	7.6	-3.4	nt
CCNc1nc(NCC)n2c(SCC(=O)Nc3ccc(C)cc3Br)nnc2n1	440.4	-0.3	-2.1	3.8	-3.9	-0.4	nt
CCCN(CC(=O)Nc1ccccc1C)C(=O)c1ccc(OCc2c(C)noc2C)cc1	nt	1.1	0.0	-9.4	-0.1	-4.5	nt
COc1cc(/C=C2/SC(=S)N(CCC(=O)N3CCN(C)CC3)C2=O)cc(OC)c1OC	nt	-4.6	nt	0.1	11.1	nt	nt
Cc1sc2nc(C3CC3)nc(N3CCN(S(=O)(=O)c4ccc(F)cc4)CC3)c2c1C	265.3	8.8	4.2	-12.7	-5.2	14.3	nt
COC(=O)c1ccc(NC(=S)NC2CCc3ccccc32)cc1 (stereo not drawn)	201.3	-4.3	-3.1	-20.0	10.8	48.2*	56.2*
Clc1ccccc1Cn1nnc(-c2ccccc2)n1	197.6	-6.5	-1.1	-11.9	-2.7	2.5	nt
O=C(Nc1nc(COc2ccccc2)cs1)c1ccccc1F	201.5	-7.0	-10.4	5.9	10.1	54.4*	33.4
S=C(NCc1ccccc1)Nc1cccc(Cl)c1	206.6	-0.2	-5.7	-7.4	6.4	50.2*	43.1	ATG4B conf=59.1*
CCCCc1ccc(NC(=O)CSc2nc(=O)n3cc(C)ccc3n2)cc1	413.1	1.5	-0.9	-5.1	-9.0	1.8	nt
COc1ccc(-c2n[nH]c(C(F)(F)F)c2-c2cc3ccccc3o2)c(O)c1	23.8	-10.4	0.0	1.1	-5.1	57.6*	45.5	ATG4B conf=63.5*
Cc1nc(CSc2ccc(Cl)cc2)cc(NCc2ccccc2)n1	267.9	-2.1	-0.8	-4.3	-10.8	72.8*	78.9*
O=C1c2ccccc2N2C(=O)c3ccccc3[C@H]2N1c1ccccc1	314.9	-1.5	-5.5	9.5	-10.3	55.0*	60.7*
CC(=O)c1cccc([N+](=O)[O-])c1	i	-4.0	0.7	-6.4	-11.9	-4.8	nt
FC(F)Sc1ccc(NC(=S)NCc2ccccc2)cc1	215.9	7.8	1.3	-24.1	18.2	43.7*	60.2*
SMILES	T cell modulator	PKA-R2B activ	HKDC1 inhibitor	PKA-R1A activ	PfGluPho inh	ATG4B inhibitor	PLA2 ctr	others
O=C(CCCn1c(=S)[nH]c2cc3c(cc2c1=O)OCO3)N1CCN(c2ccc(F)cc2)CC1	444.6	-8.9	-1.9	-4.7	12.7	55.8*	47.8	ATG4B conf=59.5*
O=c1c2ccccc2nc(/C=C/c2ccc(O)cc2)n1CCc1ccccc1	165.6	-4.6	4.0	4.8	-2.1	47.9*	47.8	ATG4B conf=72.0*
COC(=O)c1ccc(CSc2nc3c(c(=O)n2-c2ccc(F)cc2)SCC3)o1	286.6	1.6	-4.3	-8.6	13.7	47.7*	49.9
COc1ccc(C2C(C(C)=O)=C(C)N=c3s/c(=C\c4cc(C)n(C)c4C)c(=O)n32)c(OC)c1 (stereo not drawn)	935.0	-2.6	3.7	-4.2	-0.1	55.9*	73.1*
Cc1cc(C)cc(C(=O)NC(=S)Nc2cccnc2)c1	312.6	-4.5	-1.9	-6.2	-13.4	5.2	nt
Cc1ccc(SCC(=O)OCC(=O)N(CCC#N)c2ccccc2)cc1	585.1	-10.2	-2.8	-4.4	-4.2	3.1	nt
Cc1ccc(/C=C/C(O)=C2/C(=O)N(C)C3(C)CC2c2ccccc2O3)cc1 (stereo not drawn)	398.9	2.4	4.9	-3.3	18.9	25.6	nt
CC1(C)Cc2c(sc(NC(=S)NC(=O)c3ccccc3)c2C(=O)O)CO1	412.6	-3.0	1.1	2.1	-12.4	40.9*	31.8	ATG4B conf=73.6*
Cc1cccc(NC(=O)COC(=O)c2n[nH]c3ccccc23)c1C	426.7	-9.0	-5.8	-5.3	-8.5	45.4*	51.8*
C=C(C)Cn1c(SCC(=O)N/N=C/c2c(O)ccc3ccccc23)nc2ccccc2c1=O	188.6	1.8	-18.1	-4.9	3.3	40.6*	-1.9	ATG4B conf=56.5*
N#Cc1c(-c2ccccc2)nc(SCC(=O)N2c3ccccc3Sc3ccccc32)[nH]c1=O	223.2	10.9	10.7	11.4	-28.0	57.4*	59.1*
CC1CCN(S(=O)(=O)c2cc(F)ccc2CN2C(=O)c3cccnc3C2=O)CC1	266.1	-2.8	1.9	-0.2	-21.7	4.5	nt
Nc1nc(N2CCCCC2)nc2ccccc12	188.2	-6.4	-7.9	0.5	-14.4	-4.7	nt
O=C(Nc1ccc(OC(F)(F)F)cc1)Nc1cccc([N+](=O)[O-])c1	313.8	3.6	24.8	7.4	45.9	49.1*	57.7*
Cc1ccc(CN2CCC(C(=O)Nc3ccc(Oc4cccnc4)cc3)CC2)cc1	nt	-5.1	-5.4	12.7	-3.0	-1.5	nt
Cc1ccc(-n2c(CCc3ccccc3)nnc2SCC(=O)NCc2ccccc2)cc1C	197.7	-10.3	1.8	3.0	-11.5	3.5	nt
COc1ccc(C(CNc2ccc(S(C)(=O)=O)cc2[N+](=O)[O-])N(C)C)cc1OC (stereo not drawn)	344.7	-6.4	-6.1	6.6	-4.0	-8.0	nt
CCN1C(=O)[C@H]2[C@@H](c3ccc(OC)cc3)N[C@]3(CCCN(CC4CCCCC4)C3=O)[C@H]2C1=O	nt	-5.5	nt	3.1	7.3	nt	nt
CC1=C(c2ccccc2)[N+](=O)C2(CCCC2)N1[O-]	333.2	-2.2	-1.9	-5.1	-1.6	-2.6	nt

Bioassay records deposited in PubChem by several laboratories.
